Data published in ChEMBL document CHEMBL3627719, “Discovery of bis-aryl urea derivatives as potent and selective Limk inhibitors: Exploring Limk1 activity and Limk1/ROCK2 selectivity through a combined computational study” (Bioorg Med Chem, 2015).
pIC50: −log10 of the molar value.

How the values were obtained:
LIM domain kinase 1 = LIM domain kinase 1 (Homo sapiens, UniProt P53667); assay: Inhibition of LIMK1 (unknown origin) using 1 uM cofilin as substrate
Procedure, shortened: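 IC50 was determined in 10-dose mode using a 3-fold serial dilution series. Reactions contained ATP, cofilin as substrate, and Limk1 enzyme at 50 nM.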

[1] = target: Rho-associated protein kinase 2 (Homo sapiens, UniProt O75116); assay: Inhibition of ROCK2 (unknown origin) after 4 hrs using 1 uM STK2 as substrate
Chain of Rho-associated protein kinase 2 (O75116 whole entry): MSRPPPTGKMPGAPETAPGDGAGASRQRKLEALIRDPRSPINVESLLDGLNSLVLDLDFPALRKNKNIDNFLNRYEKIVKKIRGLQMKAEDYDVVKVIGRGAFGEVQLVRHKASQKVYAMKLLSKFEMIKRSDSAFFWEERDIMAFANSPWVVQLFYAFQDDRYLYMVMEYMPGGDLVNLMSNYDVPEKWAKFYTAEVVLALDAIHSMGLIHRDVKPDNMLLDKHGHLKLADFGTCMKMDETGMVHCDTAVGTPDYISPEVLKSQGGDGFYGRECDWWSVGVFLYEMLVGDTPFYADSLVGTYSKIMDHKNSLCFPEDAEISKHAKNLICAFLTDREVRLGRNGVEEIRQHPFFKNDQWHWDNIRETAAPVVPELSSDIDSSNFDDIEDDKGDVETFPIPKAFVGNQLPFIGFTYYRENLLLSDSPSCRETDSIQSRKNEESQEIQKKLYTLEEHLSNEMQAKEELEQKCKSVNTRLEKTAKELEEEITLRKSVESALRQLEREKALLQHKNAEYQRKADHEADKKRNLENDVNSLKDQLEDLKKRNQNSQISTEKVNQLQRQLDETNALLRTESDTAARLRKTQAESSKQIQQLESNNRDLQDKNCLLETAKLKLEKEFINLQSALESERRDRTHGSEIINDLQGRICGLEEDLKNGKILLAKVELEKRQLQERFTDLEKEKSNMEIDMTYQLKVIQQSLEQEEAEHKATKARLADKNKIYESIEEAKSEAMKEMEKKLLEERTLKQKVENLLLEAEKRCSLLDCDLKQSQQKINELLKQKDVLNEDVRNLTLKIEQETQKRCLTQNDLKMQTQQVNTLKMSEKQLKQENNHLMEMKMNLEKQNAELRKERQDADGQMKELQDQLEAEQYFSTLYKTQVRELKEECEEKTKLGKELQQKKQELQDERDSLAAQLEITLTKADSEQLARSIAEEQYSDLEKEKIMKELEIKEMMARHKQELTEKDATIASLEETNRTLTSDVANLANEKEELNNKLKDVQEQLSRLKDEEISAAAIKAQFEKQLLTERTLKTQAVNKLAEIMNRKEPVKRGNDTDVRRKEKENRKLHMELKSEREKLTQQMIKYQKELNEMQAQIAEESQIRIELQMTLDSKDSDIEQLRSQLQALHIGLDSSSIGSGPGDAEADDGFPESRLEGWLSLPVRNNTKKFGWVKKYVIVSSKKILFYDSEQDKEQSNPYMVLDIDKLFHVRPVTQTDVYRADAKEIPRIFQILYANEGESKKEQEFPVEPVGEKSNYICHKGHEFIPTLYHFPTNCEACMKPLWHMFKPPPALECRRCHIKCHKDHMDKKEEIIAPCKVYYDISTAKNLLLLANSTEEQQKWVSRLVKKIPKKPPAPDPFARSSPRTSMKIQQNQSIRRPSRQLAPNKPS
Procedure, shortened: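 HTRF kinase assay using STK2 substrate plus ATP in STK-buffer, with test compound pin-dispensed. Reaction ran 4 h at rt and was stopped with antibody and 62.5 nM streptavidin-XL in detection buffer. After a further 1 h at rt, plates were read in HTRF mode.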

Chain of LIM domain kinase 1 (P53667 whole entry, the tested form may be a part): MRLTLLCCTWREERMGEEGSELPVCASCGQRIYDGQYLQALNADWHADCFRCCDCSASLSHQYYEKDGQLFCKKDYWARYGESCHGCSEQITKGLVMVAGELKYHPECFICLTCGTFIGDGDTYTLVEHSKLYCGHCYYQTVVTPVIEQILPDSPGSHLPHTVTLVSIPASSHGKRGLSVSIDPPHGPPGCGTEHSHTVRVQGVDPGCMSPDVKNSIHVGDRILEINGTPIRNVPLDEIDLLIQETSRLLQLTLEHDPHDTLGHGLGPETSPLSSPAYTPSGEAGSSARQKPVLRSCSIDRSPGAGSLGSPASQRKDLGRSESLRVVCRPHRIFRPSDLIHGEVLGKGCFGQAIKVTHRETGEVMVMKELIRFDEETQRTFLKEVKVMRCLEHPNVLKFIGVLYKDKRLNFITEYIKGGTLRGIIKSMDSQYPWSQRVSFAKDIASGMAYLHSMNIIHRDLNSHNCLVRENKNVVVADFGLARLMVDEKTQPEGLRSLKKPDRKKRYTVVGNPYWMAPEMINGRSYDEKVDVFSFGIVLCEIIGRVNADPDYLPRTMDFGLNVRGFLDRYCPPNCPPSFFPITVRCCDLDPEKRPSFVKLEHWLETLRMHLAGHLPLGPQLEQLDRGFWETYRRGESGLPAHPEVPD

**Q.** With `Cc1c[nH]c2ncnc(-c3ccc(NC(=O)Nc4cncnc4)c(F)c3)c12` as the compound, how does the pIC50 (LIM domain kinase 1) read?
**A.** 7.26

**Q.** What about the pIC50 [1] of the same compound?
**A.** 5.99

**Q.** With `Cc1ccc(NC(=O)Nc2ccc(-c3ncnc4[nH]cc(C)c34)cc2F)cn1` as the compound, how does the pIC50 (LIM domain kinase 1) read?
**A.** 7.96

**Q.** What about the pIC50 [1] of the same compound?
**A.** 5.67

**Q.** With `Cc1c[nH]c2ncnc(-c3ccc(NC(=O)N(CCO)c4ccccc4)c(F)c3)c12` as the compound, how does the pIC50 (LIM domain kinase 1) read?
**A.** 7.07

**Q.** And the pIC50 [1]?
**A.** 5.35

**Q.** Which results are given for `Cc1cc(NC(=O)Nc2ccc(-c3ncnc4[nH]cc(C)c34)cc2F)ccn1`?
**A.** pIC50 (LIM domain kinase 1): 7.72; pIC50 [1]: 5.70

**Q.** Which results are given for `COc1ccc(NC(=O)Nc2ccc(-c3ncnc4[nH]cc(C)c34)cc2F)cc1`?
**A.** pIC50 (LIM domain kinase 1): 8.00; pIC50 [1]: < 4.70
